The values that follow come from ChEMBL document CHEMBL1275417, “Biological activities of novel gyrase inhibitors of the aminocoumarin class” (Antimicrob Agents Chemother, 2008).

Structures are written as SMILES. ≈ marks a conversion by molar mass, not a printed value.

One assay addresses DNA gyrase subunit B (Escherichia coli, UniProt P0AES6). Nature of the assay: Inhibition of Escherichia coli JM109 DNA gyrase subunit B assessed as ATP hydrolysis by ATPase assay.
Assay [1] concerns the target DNA gyrase subunit A (Escherichia coli K-12) (UniProt P0AES4). Put plainly: Inhibition of Escherichia coli K-12 DNA gyrase A expressed in Escherichia coli DC2 assessed as compound concentration required for => 4-fold induction of luxCDABE operon by reported gene assay. The gist of the method: (§1)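 E. coli DC2 carrying a gyrA or sulA promoter–luxCDABE (Photorhabdus) fusion plasmid. Grown overnight at 37°C in LB with 2 μg/ml tetracycline, then diluted 1:100 in LB without tetracycline and precultured 1.5 h at 37°C. Compounds were added from DMSO stocks to 1% final DMSO and incubated 5 h at 37°C. Bioluminescence was divided by A595, and induction factor is the treated/untreated ratio. The value is the lowest test concentration giving ≥4-fold induction.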

Assay [2] deals with T1, Cell division inhibitor SulA (Escherichia coli K-12) (UniProt P0AFZ5).
T1 sequence (whole entry): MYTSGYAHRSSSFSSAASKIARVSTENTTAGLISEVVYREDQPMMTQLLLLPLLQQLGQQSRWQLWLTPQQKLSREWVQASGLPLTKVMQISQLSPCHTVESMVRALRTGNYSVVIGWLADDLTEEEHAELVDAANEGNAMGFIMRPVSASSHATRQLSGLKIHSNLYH
Put plainly: Inhibition of Escherichia coli K-12 DNA sulA expressed in Escherichia coli DC2 assessed as compound concentration required for => 4-fold induction of luxCDABE operon by reported gene assay. The essentials: as §1

For assay [3], the system named is Staphylococcus aureus. Put plainly: Antibacterial activity against Staphylococcus aureus ATCC 29213 by broth microdilution method. It counts as functional.
The subject of assay [4] is Staphylococcus aureus. Put plainly: Antibacterial activity against Staphylococcus aureus ATCC 43300 by broth microdilution method. In kind it is functional. On the technique in general: Broth dilution looks for growth in wells or tubes with falling amounts of substance.
Assay [5] has as its system Staphylococcus aureus. Nature of the assay: Antibacterial activity against Staphylococcus aureus 80CR5 by broth microdilution method. In kind it is functional.
Assay [6] concerns Streptococcus pneumoniae. Nature of the assay: Antibacterial activity against Streptococcus pneumoniae ATCC 49619 by broth microdilution method. In kind it is functional.
The subject of assay [7] is Streptococcus pneumoniae. Put plainly: Antibacterial activity against Streptococcus pneumoniae SL336-T by broth microdilution method. It counts as functional.
Assay [8] relates to Streptococcus pneumoniae. Put plainly: Antibacterial activity against Streptococcus pneumoniae TUPELO by broth microdilution method. It counts as functional.
The next assay relates to Enterococcus faecalis. Put plainly: Antibacterial activity against Enterococcus faecalis ATCC 29212 by broth microdilution method. It counts as functional.
In the next assay the test system is Enterococcus faecium. Put plainly: Antibacterial activity against Enterococcus faecium ATCC 19434 by broth microdilution method. It counts as functional.
For assay [9], the system named is Escherichia coli. Nature of the assay: Antibacterial activity against Escherichia coli ATCC 25922 by broth microdilution method. It counts as functional.
Assay [10] has as its system Escherichia coli. Put plainly: Antibacterial activity against Escherichia coli UB1005 by broth microdilution method. It counts as functional.
Assay [11] has as its system Escherichia coli. Nature of the assay: Antibacterial activity against Escherichia coli DC2 by broth microdilution method. It counts as functional.
For another assay, the system named is Klebsiella pneumoniae. Nature of the assay: Antibacterial activity against Klebsiella pneumoniae ATCC 27736 by broth microdilution method. It counts as functional.
Assay [12] deals with Pseudomonas aeruginosa. Put plainly: Antibacterial activity against Pseudomonas aeruginosa ATCC 27853 by broth microdilution method. It counts as functional.
The subject of assay [13] is Pseudomonas aeruginosa. Nature of the assay: Antibacterial activity against Pseudomonas aeruginosa K799/WT by broth microdilution method. It counts as functional.
Assay [14] relates to Pseudomonas aeruginosa. Put plainly: Antibacterial activity against Pseudomonas aeruginosa K799/61 by broth microdilution method. In kind it is functional.
Assay [15] concerns the target DNA gyrase (Escherichia coli). Put plainly: Inhibition of Escherichia coli JM109 DNA gyrase assessed as DNA triple helix formation by supercoiling assay.

Sequence of DNA gyrase subunit A (Escherichia coli K-12) (P0AES4 whole entry, the tested form may be a part): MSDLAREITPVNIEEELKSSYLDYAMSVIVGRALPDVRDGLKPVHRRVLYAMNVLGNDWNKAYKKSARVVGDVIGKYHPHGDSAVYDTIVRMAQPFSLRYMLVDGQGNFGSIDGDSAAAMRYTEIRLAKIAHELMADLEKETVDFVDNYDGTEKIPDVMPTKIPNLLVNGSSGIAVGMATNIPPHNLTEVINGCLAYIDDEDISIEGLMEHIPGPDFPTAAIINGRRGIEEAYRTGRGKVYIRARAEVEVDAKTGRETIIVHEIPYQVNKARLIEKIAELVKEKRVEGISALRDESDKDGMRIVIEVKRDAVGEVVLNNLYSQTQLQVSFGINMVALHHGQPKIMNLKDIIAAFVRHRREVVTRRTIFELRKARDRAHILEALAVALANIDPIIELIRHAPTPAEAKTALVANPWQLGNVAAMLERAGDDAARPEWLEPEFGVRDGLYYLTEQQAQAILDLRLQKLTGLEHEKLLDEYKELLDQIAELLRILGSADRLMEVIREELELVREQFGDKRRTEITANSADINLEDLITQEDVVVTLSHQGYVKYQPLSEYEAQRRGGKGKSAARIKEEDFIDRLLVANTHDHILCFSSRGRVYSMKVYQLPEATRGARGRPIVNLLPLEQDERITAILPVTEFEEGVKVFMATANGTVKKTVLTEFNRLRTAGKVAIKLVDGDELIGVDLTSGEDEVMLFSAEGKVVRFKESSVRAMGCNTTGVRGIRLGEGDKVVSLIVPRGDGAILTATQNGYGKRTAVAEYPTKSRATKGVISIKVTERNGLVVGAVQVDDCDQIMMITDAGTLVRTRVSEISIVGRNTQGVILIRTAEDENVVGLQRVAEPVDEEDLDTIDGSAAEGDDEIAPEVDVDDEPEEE

In the case of `COc1cc(C(=O)Nc2c(O)c3ccc(O[C@@H]4OC(C)(C)[C@H](OC)[C@@H](OC(=O)c5ccc(C)[nH]5)[C@H]4O)c(Cl)c3oc2=O)ccc1O`, the IC50 (in general, the concentration that gives 50% inhibition) on DNA gyrase subunit B was found to be 122 nM; in assay [15], 22 nM. Besides, the values for the Activity in [1] and in assay [2] were 25 µM and 6.3 µM, respectively. Moreover, the MIC (usually the lowest concentration that inhibits growth of the organism) in the assay on Staphylococcus aureus [3] amounted to 1 µg/mL (≈ 1.52 µM); in the assay on Staphylococcus aureus [4] it was 1 µg/mL (≈ 1.52 µM); against Staphylococcus aureus [5] it was 32 µg/mL (≈ 48.6 µM); against Streptococcus pneumoniae [6] it was 2 µg/mL (≈ 3.03 µM); in the assay with Streptococcus pneumoniae [7], 4 µg/mL (≈ 6.07 µM); against Streptococcus pneumoniae [8], 8 µg/mL (≈ 12.1 µM). Further, the minimum inhibitory concentration (MIC) was 16 µg/mL (≈ 24.3 µM) in the assay with Enterococcus faecalis; greater than 32 µg/mL against Enterococcus faecium; greater than 32 µg/mL against Escherichia coli [9]; greater than 32 µg/mL against Escherichia coli [10]; 32 µg/mL (≈ 48.6 µM) in the assay with Escherichia coli [11]; greater than 32 µg/mL in the assay on Klebsiella pneumoniae. The MIC in the assay on Pseudomonas aeruginosa [12] was greater than 32 µg/mL; against Pseudomonas aeruginosa [13], greater than 32 µg/mL; with Pseudomonas aeruginosa [14], 1 µg/mL (≈ 1.52 µM).

`COc1cc(C(=O)Nc2c(O)c3ccc(O[C@@H]4OC(C)(C)[C@H](OC)[C@@H](OC(=O)c5ccc(C)[nH]5)[C@H]4O)c(C)c3oc2=O)ccc1O`: the half-maximal inhibitory concentration (IC50) on DNA gyrase subunit B was 86 nM; in [15], 25 nM. The Activity in assay [1] and in [2] was 12.5 µM in each case. In addition, the minimum inhibitory concentration (MIC) with Staphylococcus aureus [3] was no more than 0.06 µg/mL; with Staphylococcus aureus [4] it was 0.25 µg/mL (≈ 0.391 µM); in the assay with Staphylococcus aureus [5] it was greater than 32 µg/mL; with Streptococcus pneumoniae [6], 1 µg/mL (≈ 1.57 µM); in the assay on Streptococcus pneumoniae [7], 2 µg/mL (≈ 3.13 µM); in the assay with Streptococcus pneumoniae [8], 4 µg/mL (≈ 6.26 µM). Moreover, the minimal inhibitory concentration (MIC) against Enterococcus faecalis is 8 µg/mL (≈ 12.5 µM); against Enterococcus faecium it was greater than 32 µg/mL; in the assay with Escherichia coli [9], greater than 32 µg/mL; against Escherichia coli [10], greater than 32 µg/mL; with Escherichia coli [11] it was 16 µg/mL (≈ 25.1 µM); with Klebsiella pneumoniae it was greater than 32 µg/mL. For the same compound, the minimum inhibitory concentration (MIC) is greater than 32 µg/mL against Pseudomonas aeruginosa [12], greater than 32 µg/mL with Pseudomonas aeruginosa [13] and 2 µg/mL (≈ 3.13 µM) against Pseudomonas aeruginosa [14].

Take `CO[C@@H]1[C@@H](OC(=O)c2ccc(C)[nH]2)[C@@H](O)[C@H](Oc2ccc3c(O)c(NC(=O)c4ccc(O)c(NC(=O)C(C)C)c4)c(=O)oc3c2Cl)OC1(C)C`: the 50% inhibitory concentration (IC50) came to 73 nM on DNA gyrase subunit B and 41 nM in assay [15]. Also, the Activity in assay [1] and in [2] was 3.1 µM each time. Also, the MIC is 2 µg/mL (≈ 2.8 µM) with Staphylococcus aureus [3]; 4 µg/mL (≈ 5.6 µM) against Staphylococcus aureus [4]; greater than 32 µg/mL with Staphylococcus aureus [5]; 4 µg/mL (≈ 5.6 µM) with Streptococcus pneumoniae [6]; 8 µg/mL (≈ 11.2 µM) with Streptococcus pneumoniae [7]; 16 µg/mL (≈ 22.4 µM) against Streptococcus pneumoniae [8]. The minimal inhibitory concentration (MIC) was 32 µg/mL (≈ 44.8 µM) against Enterococcus faecalis; greater than 32 µg/mL against Enterococcus faecium; greater than 32 µg/mL against Escherichia coli [9]; greater than 32 µg/mL against Escherichia coli [10]; 16 µg/mL (≈ 22.4 µM) against Escherichia coli [11]; greater than 32 µg/mL against Klebsiella pneumoniae. Besides, the minimum inhibitory concentration (MIC) in the assay on Pseudomonas aeruginosa [12] is greater than 32 µg/mL; with Pseudomonas aeruginosa [13], greater than 32 µg/mL; against Pseudomonas aeruginosa [14], 1 µg/mL (≈ 1.4 µM).

As for `CO[C@@H]1[C@@H](OC(=O)c2ccc(C)[nH]2)[C@@H](O)[C@H](Oc2ccc3c(O)c(NC(=O)/C=C/c4ccccc4)c(=O)oc3c2Cl)OC1(C)C`, the figures for the IC50 (on DNA gyrase subunit B; in assay [15]) were 90 nM and 34 nM, respectively. Moreover, the Activity in [1] came to 6.3 µM; in assay [2], 3.1 µM. Moreover, the MIC against Staphylococcus aureus [3] was 0.25 µg/mL (≈ 0.391 µM); against Staphylococcus aureus [4] it was 1 µg/mL (≈ 1.56 µM); against Staphylococcus aureus [5], greater than 32 µg/mL; in the assay with Streptococcus pneumoniae [6], 8 µg/mL (≈ 12.5 µM); in the assay with Streptococcus pneumoniae [7], 16 µg/mL (≈ 25 µM); against Streptococcus pneumoniae [8], 16 µg/mL (≈ 25 µM). Further, the minimal inhibitory concentration (MIC) was 16 µg/mL (≈ 25 µM) with Enterococcus faecalis; greater than 32 µg/mL against Enterococcus faecium; greater than 32 µg/mL in the assay with Escherichia coli [9]; greater than 32 µg/mL against Escherichia coli [10]; 32 µg/mL (≈ 50.1 µM) with Escherichia coli [11]; greater than 32 µg/mL against Klebsiella pneumoniae. Besides, the MIC against Pseudomonas aeruginosa [12] is greater than 32 µg/mL; in the assay on Pseudomonas aeruginosa [13], greater than 32 µg/mL; against Pseudomonas aeruginosa [14], 4 µg/mL (≈ 6.26 µM).
